Laboratory results: ChEMBL document CHEMBL3120102, “Structure-based design, synthesis and biological evaluation of novel anthra[1,2-d]imidazole-6,11-dione homologues as potential antitumor agents” (2013)

Experiments:
Format in all cases: functional
HT-29 = test: Cytotoxicity against human HT-29 cells assessed as growth inhibition after 48 hrs by SRB assay
In short: (§1)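 NCI 60-cell-line five-dose screen at […]. Drug exposure was 48 h, followed by sulforhodamine B protein staining. GI50, TGI and LC50 were calculated against a time-zero control and untreated plates, with dose–response curves plotted from log10 concentration.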

786-0 = test: Cytotoxicity against human 786-0 cells assessed as growth inhibition after 48 hrs by SRB assay; in short: as §1
SK-MEL-5 = test: Cytotoxicity against human SK-MEL-5 cells assessed as growth inhibition after 48 hrs by SRB assay
In short: (§2)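 NCI 60-cell-line screen, five-dose stage: each cell line exposed for 48 h to five concentrations spanning five log steps; cellular protein measured by sulforhodamine B colorimetry. A time-zero cell control and plates without drug are used to derive GI50, TGI and LC50 from log-concentration dose-response curves.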

K562 = test: Cytotoxicity against human K562 cells assessed as growth inhibition after 48 hrs by SRB assay; in short: as §1
CCRF-CEM = test: Cytotoxicity against human CCRF-CEM cells assessed as growth inhibition after 48 hrs by SRB assay; in short: as §1
RXF 393 = test: Cytotoxicity against human RXF393 cells assessed as growth inhibition after 48 hrs by SRB assay; in short: as §2
MCF7 = test: Cytotoxicity against human MCF7 cells assessed as growth inhibition after 48 hrs by SRB assay; in short: as §2
COLO 205 = test: Cytotoxicity against human COLO205 cells assessed as growth inhibition after 48 hrs by SRB assay; in short: as §1
SNB-19 = test: Cytotoxicity against human SNB19 cells assessed as growth inhibition after 48 hrs by SRB assay
In short: (§3)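 NCI 60-cell-line screen, two stages. Five-dose testing at […]. Cellular protein measured by sulforhodamine B colorimetry after 48 h drug exposure. A time-zero control and drug-free plates are used to derive GI50, TGI and LC50 from dose-response curves plotted as log10 concentration per cell line.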

SK-OV-3 = test: Cytotoxicity against human SKOV3 cells assessed as growth inhibition after 48 hrs by SRB assay; in short: as §2
[1] = (§4) Cytotoxicity against human OVCAR4 cells assessed as growth inhibition after 48 hrs by SRB assay; settings: OVCAR-4, 48 h; in short: as §2
OVCAR-4 = test: as §4; in short: as §2
SNB-75 = test: Cytotoxicity against human SNB75 cells assessed as growth inhibition after 48 hrs by SRB assay; in short: as §3
SN12C = test: Cytotoxicity against human SN12C cells assessed as growth inhibition after 48 hrs by SRB assay; in short: as §3
NCI/ADR-RES = test: (§5) Cytotoxicity against human NCI-ADR-RES cells assessed as growth inhibition after 48 hrs by SRB assay; in short: as §2
[2] = as §5; in short: as §2
DU-145 = test: Cytotoxicity against human DU145 cells assessed as growth inhibition after 48 hrs by SRB assay; in short: as §1
OVCAR-8 = test: Cytotoxicity against human OVCAR8 cells assessed as growth inhibition after 48 hrs by SRB assay; in short: as §2
UACC-62 = test: Cytotoxicity against human UACC62 cells assessed as growth inhibition after 48 hrs by SRB assay; in short: as §3
T47D = test: Cytotoxicity against human T47D cells assessed as growth inhibition after 48 hrs by SRB assay; in short: as §3
EKVX = test: (§6) Cytotoxicity against human EKVX cells assessed as growth inhibition after 48 hrs by SRB assay; in short: as §1
[3] = as §6; in short: as §1
A549 = test: Cytotoxicity against human A549 cells assessed as growth inhibition after 48 hrs by SRB assay; in short: as §1
UO-31 = test: (§7) Cytotoxicity against human UO31 cells assessed as growth inhibition after 48 hrs by SRB assay; in short: as §3
[4] = as §7; settings: UO-31, 48 h; in short: as §3
NCI-H23 = test: Cytotoxicity against human NCI-H23 cells assessed as growth inhibition after 48 hrs by SRB assay; in short: as §2
SF-539 = test: Cytotoxicity against human SF539 cells assessed as growth inhibition after 48 hrs by SRB assay; in short: as §2
MDA-MB-468 = test: Cytotoxicity against human MDA-MB-468 cells assessed as cell growth at 10 uM after 48 hrs by SRB assay; settings: MDA-MB-468, 48 h, read-out: Activity
In short: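 First stage of the NCI 60 human tumour cell line screen: a single dose is tested against every line. Cell growth is read as cellular protein by sulforhodamine B colorimetry after 48 h of drug exposure, with reference to a time-zero control and to untreated plates.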

NCI-H460 = test: Cytotoxicity against human NCI-H460 cells assessed as growth inhibition after 48 hrs by SRB assay; in short: as §2

SMILES: O=C1c2ccccc2C(=O)c2c1ccc1nc(SCCN3CCCC3)[nH]c21
- growth inhibition (GI) (HT-29): Dose-dependent effect
- GI50 (HT-29; HT-29, 48 h): 1.81 µM
- TGI (HT-29; HT-29, 48 h): 4.66 µM
- CC50 (HT-29; HT-29, 48 h, read-out: LC50 (the source's name)): 15.2 µM
- growth inhibition (GI) (786-0): Dose-dependent effect
- GI50 (786-0; 786-0, 48 h): 11.7 µM
- LC50 (concentration causing 50% net cell kill) (786-0; 786-0, 48 h): 54.7 µM
- TGI (786-0; 786-0, 48 h): 25.3 µM
- growth inhibition (GI) (SK-MEL-5): Dose-dependent effect
- GI50 (SK-MEL-5; SK-MEL-5, 48 h): 12.9 µM
- LC50 (concentration killing 50% of cells relative to time zero) (SK-MEL-5; SK-MEL-5, 48 h): 54.8 µM
- TGI (SK-MEL-5; SK-MEL-5, 48 h): 26.6 µM
- growth inhibition (GI) (K562): Dose-dependent effect
- GI50 (K562; K562, 48 h): 1.7 µM
- TGI (K562; K562, 48 h): 5.2 µM
- CC50 (K562; K562, 48 h, read-out: LC50 (the source's name)): 72 µM
- GI50 (CCRF-CEM): 3.34 µM
- LC50 (CCRF-CEM): 62.8 µM
- TGI (CCRF-CEM): 15.6 µM
- growth inhibition (GI) (CCRF-CEM): Dose-dependent effect
- growth inhibition (GI) (RXF 393): Dose-dependent effect
- GI50 (RXF 393; RXF 393, 48 h): 3.08 µM
- TGI (RXF 393; RXF 393, 48 h): 16.3 µM
- CC50 (RXF 393; RXF 393, 48 h, read-out: LC50 (the source's name)): 48.5 µM
- growth inhibition (GI) (MCF7): Dose-dependent effect
- GI50 (MCF7; MCF7, 48 h): 1.74 µM
- LC50 (concentration killing 50% of cells) (MCF7; MCF7, 48 h): 45.6 µM
- TGI (MCF7; MCF7, 48 h): 7.52 µM
- growth inhibition (GI) (COLO 205): Dose-dependent effect
- GI50 (COLO 205; COLO 205, 48 h): 3.07 µM
- LC50 (COLO 205; COLO 205, 48 h): 58.6 µM
- TGI (COLO 205; COLO 205, 48 h): 16.7 µM
- growth inhibition (GI) (SNB-19): Dose-dependent effect
- GI50 (SNB-19; SNB-19, 48 h): 17.1 µM
- LC50 (SNB-19; SNB-19, 48 h): 59.7 µM
- TGI (SNB-19; SNB-19, 48 h): 31.9 µM
- growth inhibition (GI) (SK-OV-3): Dose-dependent effect
- GI50 (SK-OV-3; SK-OV-3, 48 h): 10.5 µM
- LC50 (concentration killing 50% of cells present at time zero) (SK-OV-3; SK-OV-3, 48 h): 54 µM
- TGI (SK-OV-3; SK-OV-3, 48 h): 23.8 µM
- GI50 [1]: 1.89 µM
- LC50 (concentration killing 50% of cells) [1]: 38.9 µM
- TGI [1]: 7.34 µM
- growth inhibition (GI) (OVCAR-4): Dose-dependent effect
- growth inhibition (GI) (SNB-75): Dose-dependent effect
- GI50 (SNB-75; SNB-75, 48 h): 12.3 µM
- LC50 (SNB-75; SNB-75, 48 h): 51.5 µM
- TGI (SNB-75; SNB-75, 48 h): 25.2 µM
- GI50 (SN12C): 5.96 µM
- TGI (SN12C): 19.6 µM
- growth inhibition (GI) (SN12C): Dose-dependent effect
- CC50 (SN12C; read-out: LC50 (the source's name)): 46.1 µM
- growth inhibition (GI) (NCI/ADR-RES): Dose-dependent effect
- GI50 [2]: 6.98 µM
- LC50 (concentration causing 50% net cell kill) [2]: > 100 µM
- TGI [2]: 33.7 µM
- growth inhibition (GI) (DU-145): Dose-dependent effect
- GI50 (DU-145; DU-145, 48 h): 3.42 µM
- TGI (DU-145; DU-145, 48 h): 14.9 µM
- CC50 (DU-145; DU-145, 48 h, read-out: LC50 (the source's name)): 39.6 µM
- growth inhibition (GI) (OVCAR-8): Dose-dependent effect
- GI50 (OVCAR-8; OVCAR-8, 48 h): 6.38 µM
- LC50 (OVCAR-8; OVCAR-8, 48 h): > 100 µM
- TGI (OVCAR-8; OVCAR-8, 48 h): 30.4 µM
- growth inhibition (GI) (UACC-62): Dose-dependent effect
- GI50 (UACC-62; UACC-62, 48 h): 15.8 µM
- LC50 (UACC-62; UACC-62, 48 h): 57.4 µM
- TGI (UACC-62; UACC-62, 48 h): 30.1 µM
- GI50 (T47D): 17.5 µM
- LC50 (T47D): 92.8 µM
- TGI (T47D): 40.3 µM
- growth inhibition (GI) (T47D): Dose-dependent effect
- growth inhibition (GI) (EKVX): Dose-dependent effect
- TGI [3]: 26.5 µM
- growth inhibition (GI) (A549): Dose-dependent effect
- GI50 (A549; A549, 48 h): 3.8 µM
- TGI (A549; A549, 48 h): 15 µM
- growth inhibition (GI) (UO-31): Dose-dependent effect
- GI50 [4]: 2.08 µM
- LC50 [4]: 44.9 µM
- TGI [4]: 15.8 µM
- growth inhibition (GI) (NCI-H23): Dose-dependent effect
- TGI (NCI-H23; NCI-H23, 48 h): 25.7 µM
- growth inhibition (GI) (SF-539): Dose-dependent effect
- GI50 (SF-539; SF-539, 48 h): 6.79 µM
- TGI (SF-539; SF-539, 48 h): 20.2 µM
- CC50 (SF-539; SF-539, 48 h, read-out: LC50 (the source's name)): 47.4 µM
- growth at 10 µM (MDA-MB-468): 67.9%
- growth inhibition (GI) (NCI-H460): Dose-dependent effect
- TGI (NCI-H460; NCI-H460, 48 h): 4.77 µM
